Key:
[1] = tested on: Mus musculus; test: Toxicity day evaluation was carried out on day 5 for animal dosed with 12.5 mg/kg compound; 5/5; format: organism-based; design: dose 12.5 mg/kg; details: in vivo
[2] = tested on: Mus musculus; test: Toxicity day evaluation was carried out on day 5 for animal dosed with 25 mg/kg compound; 5/5; format: organism-based; design: dose 25 mg/kg; details: in vivo
[3] = tested on: Mus musculus; test: Body Weight Difference (BWD) of test animals with P388 administered with 12.5 mg/kg compound is determined; format: functional
How it was run: (§1)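 P388 leukaemia: about 10^6 cells in ascitic fluid inoculated ip on day 0 (CD2F1 mice). Compound given ip in normal saline as a freshly prepared solution or suspension, once daily on days 1–5. Treated-minus-control body weight difference in g, taken as day 5 minus day 1 weight. Groups of six.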

[4] = tested on: Mus musculus; test: The percent of the median survival time of test mice compared to control mice is determined for mice administered with 25 mg/kg compound; format: functional
[5] = tested on: Mus musculus; test: The percent of the median survival time of test mice compared to control mice is determined for mice administered with 200 mg/kg compound; format: functional
[6] = tested on: Mus musculus; test: The percent of the median survival time of test mice compared to control mice is determined for mice administered with 12.5 mg/kg compound; format: functional
[7] = tested on: Mus musculus; test: Body Weight Difference (BWD) of test animals with P388 administered with 100 mg/kg compound is determined; format: functional; how it was run: as §1
[8] = tested on: Mus musculus; test: Toxicity day evaluation was carried out on day 5 for animal dosed with 200 mg/kg compound; 5/5; format: organism-based; design: dose 200 mg/kg; details: in vivo
[9] = tested on: Mus musculus; test: Body Weight Difference (BWD) of test animals with P388 administered with 25 mg/kg compound is determined; format: functional; how it was run: as §1
[10] = tested on: Mus musculus; test: Toxicity day evaluation was carried out on day 5 for animal dosed with 100 mg/kg compound; 5/5; format: organism-based; design: dose 100 mg/kg; details: in vivo
[11] = tested on: Mus musculus; test: Body Weight Difference (BWD) of test animals with P388 administered with 200 mg/kg compound is determined; format: functional; how it was run: as §1
[12] = tested on: Mus musculus; test: Body Weight Difference (BWD) of test animals with P388 administered with 50 mg/kg compound is determined; format: functional; how it was run: as §1
[13] = tested on: Mus musculus; test: Toxicity day evaluation was carried out on day 5 for animal dosed with 50 mg/kg compound; 5/5; format: organism-based; design: dose 50 mg/kg; details: in vivo
[14] = tested on: Mus musculus; test: Toxicity day evaluation was carried out on day 5 for animal dosed with 200 mg/kg compound. Number of animals in initial test groups were 6; format: organism-based; design: dose 200 mg/kg; details: in vivo
[15] = tested on: Mus musculus; test: Toxicity day evaluation was carried out on day 5 for animal dosed with 100 mg/kg compound. Number of animals in initial test groups were 6; format: organism-based; design: dose 100 mg/kg; details: in vivo
[16] = tested on: Mus musculus; test: The percent of the median survival time of test mice compared to control mice is determined for mice administered with 25 mg/kg compound.; format: functional
[17] = tested on: Mus musculus; test: Toxicity day evaluation was carried out on day 5 for animal dosed with 50 mg/kg compound. Number of animals in initial test groups were 6; format: organism-based; design: dose 50 mg/kg; details: in vivo
[18] = tested on: Mus musculus; test: Toxicity day evaluation was carried out on day 5 for animal dosed with 25 mg/kg compound. Number of animals in initial test groups were 6; format: organism-based; design: dose 25 mg/kg; details: in vivo
[19] = tested on: Mus musculus; test: Toxicity day evaluation was carried out on day 5 for animal dosed with 400 mg/kg compound. Number of animals in initial test groups were 6; format: organism-based; design: dose 400 mg/kg; details: in vivo
[20] = tested on: Mus musculus; test: Body Weight Difference (BWD) of test animals with P388 administered with 400 mg/kg compound is determined; format: functional; how it was run: as §1
[21] = tested on: Mus musculus; test: Ability of 25 mg/kg of compound to kill P388 tumor cells in mice is expressed as the log of the tumor cell population at the onset of treatment minus the log of the tumor cell population at the end of treatment.; format: functional
How it was run: (§2)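 P388 leukemia, 10^6 cells implanted ip on day 0. Drug given ip daily on days 1-5 as a saline suspension freshly prepared before injection. Log cell kill is computed from survival, with % T/C taken as median survival time of treated versus control mice.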

[22] = tested on: Mus musculus; test: Ability of 50 mg/kg of compound to kill P388 tumor cells in mice is expressed as the log of the tumor cell population at the onset of treatment minus the log of the tumor cell population at the end of treatment.; format: functional; how it was run: as §2
[23] = tested on: Mus musculus; test: Body Weight Difference (BWD) of test animals administered with 100 mg/kg compound is determined; format: functional
[24] = tested on: Mus musculus; test: Toxicity day evaluation was carried out on day 5 for animal dosed with 25 mg/kg compound; 6/6; format: organism-based; design: dose 25 mg/kg; details: in vivo
[25] = tested on: Mus musculus; test: Body Weight Difference (BWD) of test animals administered with 200 mg/kg compound is determined on day 5 for P388 tumor cells; format: functional; how it was run: as §1
[26] = tested on: Mus musculus; test: Ability of 100 mg/kg of compound to kill tumor cells in mice is expressed as the log of the tumor cell population at the onset of treatment minus the log of the tumor cell population at the end of treatment.; format: functional
[27] = tested on: Mus musculus; test: Body Weight Difference (BWD) of test animals administered with 50 mg/kg compound is determined on day 5 for P388 tumor cells; format: functional; how it was run: as §1
[28] = tested on: Mus musculus; test: Body Weight Difference (BWD) of test animals administered with 400 mg/kg compound is determined on day 5 for P388 tumor cells; format: functional; how it was run: as §1
[29] = tested on: Mus musculus; test: Toxicity day evaluation was carried out on day 5 for animal dosed with 400 mg/kg compound; 3/6; format: organism-based; design: dose 400 mg/kg; details: in vivo
[30] = tested on: Mus musculus; test: Body Weight Difference (BWD) of test animals administered with 25 mg/kg compound is determined on day 5 for P388 tumor cells; format: functional; how it was run: as §1
[31] = tested on: Mus musculus; test: Ability of 200 mg/kg of compound to kill tumor cells in mice is expressed as the log of the tumor cell population at the onset of treatment minus the log of the tumor cell population at the end of treatment.; format: functional
[32] = tested on: Mus musculus; test: The percent of the median survival time of test mice compared to control mice is determined for mice administered with 12.5 mg/kg compound.; format: functional
[33] = tested on: Mus musculus; test: Toxicity day evaluation was carried out on day 5 for animal dosed with 12.5 mg/kg compound; 6/6; format: organism-based; design: dose 12.5 mg/kg; details: in vivo
[34] = tested on: Mus musculus; test: The percent of the median survival time of test mice compared to control mice is determined for mice administered with 50 mg/kg compound.; format: functional
[35] = tested on: Mus musculus; test: Ability of 50 mg/kg of compound to kill tumor cells in mice is expressed as the log of the tumor cell population at the onset of treatment minus the log of the tumor cell population at the end of treatment.; format: functional
[36] = tested on: Mus musculus; test: Body Weight Difference (BWD) of test animals administered with 100 mg/kg compound is determined on day 5 for P388 tumor cells; format: functional; how it was run: as §1
[37] = tested on: Mus musculus; test: Toxicity day evaluation was carried out on day 5 for animal dosed with 200 mg/kg compound; 6/6; format: organism-based; design: dose 200 mg/kg; details: in vivo
[38] = tested on: Mus musculus; test: Body Weight Difference (BWD) of test animals administered with 12.5 mg/kg compound is determined on day 5 for P388 tumor cells; format: functional; how it was run: as §1
[39] = tested on: Mus musculus; test: Toxicity day evaluation was carried out on day 5 for animal dosed with 50 mg/kg compound; 6/6; format: organism-based; design: dose 50 mg/kg; details: in vivo
[40] = tested on: Mus musculus; test: Toxicity day evaluation was carried out on day 5 for animal dosed with 100 mg/kg compound; 6/6; format: organism-based; design: dose 100 mg/kg; details: in vivo
[41] = tested on: Mus musculus; test: Toxicity day evaluation was carried out on day 5 for animal dosed with 25 mg/kg compound. Number of animals in initial test groups were 5; format: organism-based; design: dose 25 mg/kg; details: in vivo
[42] = tested on: Mus musculus; test: Toxicity day evaluation was carried out on day 5 for animal dosed with 200 mg/kg compound. Number of animals in initial test groups were 5; format: organism-based; design: dose 200 mg/kg; details: in vivo
[43] = tested on: Mus musculus; test: Toxicity day evaluation was carried out on day 5 for animal dosed with 100 mg/kg compound. Number of animals in initial test groups were 5; format: organism-based; design: dose 100 mg/kg; details: in vivo
[44] = tested on: Mus musculus; test: Toxicity day evaluation was carried out on day 5 for animal dosed with 50 mg/kg compound. Number of animals in initial test groups were 5; format: organism-based; design: dose 50 mg/kg; details: in vivo
[45] = tested on: Mus musculus; test: Toxicity day evaluation was carried out on day 5 for animal dosed with 12.5 mg/kg compound. Number of animals in initial test groups were 5; format: organism-based; design: dose 12.5 mg/kg; details: in vivo
[46] = tested on: Mus musculus; test: Ability of 400 mg/kg of compound to kill tumor cells in mice is expressed as the log of the tumor cell population at the onset of treatment minus the log of the tumor cell population at the end of treatment; format: functional
[47] = tested on: Mus musculus; test: Ability of 200 mg/kg of compound to kill tumor cells in mice is expressed as the log of the tumor cell population at the onset of treatment minus the log of the tumor cell population at the end of treatment; format: functional
[48] = tested on: Mus musculus; test: Toxicity day evaluation was carried out on day 5 for animal dosed with 400 mg/kg compound; 6/6; format: organism-based; design: dose 400 mg/kg; details: in vivo

`CNC(=O)OCc1ncn(-c2ccccc2)c1COC(=O)NC` was tested, and the “Survivors / animals tested” value [1] was 5, the “Survivors / animals tested” value [2] was 5 and the BWD [3] was -0.4 g. For the same compound, the T/C [4] was 95%, the T/C [5] was 99% and the T/C [6] was 99%. For the same compound, the BWD [7] was -0.4 g, the “Survivors / animals tested” value [8] was 5 and the BWD [9] was 0.2 g. For the same compound, the “Survivors / animals tested” value [10] was 5, the BWD [11] was -1.2 g and the BWD [12] was -0.8 g. The “Survivors / animals tested” value [13] was 5.

`COc1nc(COC(=O)NC(C)C)c(COC(=O)NC(C)C)n1C` was tested, and the “Survivors / animals tested” value [14] was 6, the “Survivors / animals tested” value [15] was 6 and the T/C [16] was 130%. For the same compound, the “Survivors / animals tested” value [17] was 6, the “Survivors / animals tested” value [18] was 6 and the “Survivors / animals tested” value [19] was 6. It also gave a BWD [20] of -4.2 g, a KE [21] of -0.6 and a BWD [9] of -0.1 g. It also gave a BWD [11] of -2.6 g, a BWD [12] of -1 g and a KE [22] of 0.54. The BWD [23] was -2.1 g.

In the case of `CSc1nc(COC(=O)NC(C)C)c(COC(=O)NC(C)C)n1Cc1ccccc1`, the “Survivors / animals tested” value [24] is reported as 6, the BWD [25] is reported as -2.2 g and the KE [26] is reported as -0.39. The BWD [27] was -0.5 g, the BWD [28] was -3.2 g and the “Survivors / animals tested” value [29] was 3. The BWD [30] was -1.5 g, the KE [31] was -0.32 and the T/C [32] was 98%. For the same compound, the “Survivors / animals tested” value [33] was 6, the T/C [34] was 110% and the KE [35] was -0.42. The BWD [36] was -0.3 g, the “Survivors / animals tested” value [37] was 6 and the BWD [38] was -0.2 g. The “Survivors / animals tested” value [39] was 6 and the “Survivors / animals tested” value [40] was 6.

With `CNC(=O)OCc1nc(-c2ccccc2)n(C)c1COC(=O)NC` the BWD [3] was -0.2 g, the “Survivors / animals tested” value [41] was 5 and the “Survivors / animals tested” value [42] was 5. The “Survivors / animals tested” value [43] was 5, the BWD [7] was -1 g and the “Survivors / animals tested” value [44] was 5. For the same compound, the BWD [9] was 0 g, the T/C [32] was 98% and the BWD [11] was -2.2 g. The BWD [12] was -0.8 g and the “Survivors / animals tested” value [45] was 5.

Work on `CNC(=O)OCc1nc(SC)n(Cc2ccccc2)c1COC(=O)NC` yielded a BWD [25] of -0.4 g, a BWD [27] of 0.9 g and a BWD [28] of -1.2 g. For the same compound, the BWD [36] was 0.4 g, the “Survivors / animals tested” value [37] was 6 and the KE [46] was -0.71. The KE [47] was -0.44, the “Survivors / animals tested” value [48] was 6 and the “Survivors / animals tested” value [39] was 6. For the same compound, the “Survivors / animals tested” value [40] was 6.
